Source: ChEMBL document CHEMBL3112527, “Quinoline-pyrimidine hybrids: synthesis, antiplasmodial activity, SAR, and mode of action studies” (J Med Chem, 2014)
Converted amounts (≈) assume the structure as drawn. The source made the active and inactive calls. The calls are words filed in the database; no cut-off is given here.

How the values were obtained:
Sindbis virus = test: Antiviral activity against Sindbis virus infected in African green monkey Vero cells assessed as inhibition of virus-induced cytopathicity; assay type: functional, organism-based
Human betaherpesvirus 5 [1] = test: Antiviral activity against Cytomegalovirus Davis infected in HEL cells assessed as inhibition of virus-induced cytopathicity; assay type: functional, organism-based
Punta Toro virus = test: Antiviral activity against Punta Toro virus infected in African green monkey Vero cells assessed as inhibition of virus-induced cytopathicity; assay type: functional, organism-based
In short: (§1)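 Confluent monolayers (HEL, Vero, HeLa or CrFK, as applicable) were inoculated with 100 CCID50 of virus, with 1 CCID50 being the dose that infects 50% of cultures. Infection ran in the presence of varying compound concentrations. Inhibition of virus-induced cytopathicity was scored against infected cultures left untreated.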

[2] = system: Vesicular stomatitis virus; test: Antiviral activity against Vesicular stomatitis virus infected in human HeLa cells assessed as inhibition of virus-induced cytopathicity; assay type: functional, organism-based
In short: (§2)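 Confluent monolayers in 96-well plates were inoculated with 100 CCID50 of virus in the presence of varying concentrations of compound. Read-out was inhibition of virus-induced cytopathicity, compared with untreated infected cultures. Cytotoxicity was judged microscopically or by MTT viability staining.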

Coxsackievirus B4 [3] = test: Antiviral activity against Coxsackievirus B4 infected in African green monkey Vero cells assessed as inhibition of virus-induced cytopathicity; assay type: functional, organism-based; in short: as §1
Influenza A virus H3N2 = test: Antiviral activity against Influenza A virus H3N2 infected in MDCK cells assessed as inhibition of virus-induced cytopathicity; assay type: functional, organism-based; in short: as §2
[4] = Aqueous solubility of the compound in PBS buffer at pH 7.4 after 24 hrs by HPLC analysis; assay type: physicochemical; settings: pH 7.4, 24 h
Human alphaherpesvirus 3 = test: Antiviral activity against Varicella-zoster virus infected in HEL cells assessed as inhibition of virus-induced cytopathicity; assay type: functional, organism-based
[5] = Cytotoxicity against human HeLa cells assessed as alteration of cell morphology by microscopic analysis; assay type: cell-based; settings: read-out: MIC
In short: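 Cells (Vero, HEL, MDCK or HeLa) were exposed to a range of sample concentrations. The value reported is the concentration required to cause a microscopically detectable alteration of normal cell morphology.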

Human alphaherpesvirus 1 [6] = test: Antiviral activity against thymidine kinase-negative acyclovir-resistant HSV-1 KOS infected in HEL cells assessed as inhibition of virus-induced cytopathicity; assay type: functional, organism-based; in short: as §2
[7] = Cytotoxicity against cat CRFK cells assessed as cell viability by MTS assay; assay type: cell-based, Felis catus
In short: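 CRFK cells were exposed to varying sample concentrations. Cell viability was measured with the colorimetric formazan-based MTS assay, and the 50% cytotoxic concentration (CC50) was derived from it.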

Influenza A virus = test: Antiviral activity against influenza A virus H1N1 infected in MDCK cells assessed as inhibition of virus-induced cytopathicity; assay type: functional, organism-based; in short: as §2
Vaccinia virus = test: Antiviral activity against Vaccinia virus infected in HEL cells assessed as inhibition of virus-induced cytopathicity; assay type: functional, organism-based; settings: Orthopoxvirus vaccinia; in short: as §2
Human alphaherpesvirus 1 [8] = test: Antiviral activity against HSV-1 KOS infected in HEL cells assessed as inhibition of virus-induced cytopathicity; assay type: functional, organism-based; in short: as §1
[9] = system: Mammalian orthoreovirus 1; test: Antiviral activity against Reovirus 1 infected in African green monkey Vero cells assessed as inhibition of virus-induced cytopathicity; assay type: functional, organism-based; in short: as §1
Plasmodium falciparum [10] = test: Antiplasmodial activity against chloroquine-resistant asexual erythrocytic stage of Plasmodium falciparum Dd2 assessed as parasite growth inhibition by lactate dehydrogenase assay; assay type: functional, organism-based
In short: (§3)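 Parasite lactate dehydrogenase assay (modified Makler method). Samples held as 20 mg/mL stocks in DMSO, diluted on test day. Full dose-response: starting at 10 μg/mL, 2-fold serial dilution in complete medium over 10 concentrations down to 0.02 μg/mL. Chloroquine, artesunate and MMV390048 served as references. IC50 from nonlinear dose-response curve fitting; mean of three independent experiments.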

[11] = Solubility of the compound in octanol at pH 7.4 by HPLC analysis; assay type: physicochemical
[12] = system: Vesicular stomatitis virus; test: Antiviral activity against Vesicular stomatitis virus infected in HEL cells assessed as inhibition of virus-induced cytopathicity; assay type: functional, organism-based; in short: as §2
[13] = Selectivity index, ratio of CC50 for cat CRFK cells to IC50 for chloroquine-resistant asexual erythrocytic stage of Plasmodium falciparum Dd2; assay type: functional
In short: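 Ratio of CRFK CC50 (μM) to Dd2 IC50 […]. CC50 is the 50% cytotoxic concentration in feline kidney CRFK cells, measured as cell viability by colorimetric formazan-based MTS assay. Dd2 IC50 is from the parasite LDH growth-inhibition assay.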

Feline coronavirus = test: Antiviral activity against Feline coronavirus infected in cat CRFK cells assessed as inhibition of virus-induced cytopathicity; assay type: functional, organism-based; in short: as §1
Human respirovirus 3 = test: Antiviral activity against parainfluenza virus 3 infected in African green monkey Vero cells assessed as inhibition of virus-induced cytopathicity; assay type: functional, organism-based; in short: as §1
Felid alphaherpesvirus 1 = test: Antiviral activity against Feline herpesvirus infected in cat CRFK cells assessed as inhibition of virus-induced cytopathicity; assay type: functional, organism-based; in short: as §1
Plasmodium falciparum [14] = test: Antiplasmodial activity against chloroquine-sensitive asexual erythrocytic stage of Plasmodium falciparum D10 assessed as parasite growth inhibition by lactate dehydrogenase assay; assay type: functional, organism-based; in short: as §3
Coxsackievirus B4 [15] = test: Antiviral activity against Coxsackievirus B4 infected in human HeLa cells assessed as inhibition of virus-induced cytopathicity; assay type: functional, organism-based; in short: as §1
Human alphaherpesvirus 2 = test: Antiviral activity against HSV-2 G infected in HEL cells assessed as inhibition of virus-induced cytopathicity; assay type: functional, organism-based; settings: strain G; in short: as §1
[16] = system: Respiratory syncytial virus; test: Antiviral activity against Respiratory syncytial virus infected in human HeLa cells assessed as inhibition of virus-induced cytopathicity; assay type: functional, organism-based; in short: as §1
[17] = n-octanol-PBS buffer distribution coefficient, log D of the compound at pH 7.4 after 24 hrs by HPLC analysis; assay type: physicochemical
Human betaherpesvirus 5 [18] = test: Antiviral activity against Cytomegalovirus AD169 infected in HEL cells assessed as inhibition of virus-induced cytopathicity; assay type: functional, organism-based

Clc1ccc2c(NCCCNc3nccc(N4CCNCC4)n3)ccnc2c1
inhibition (Sindbis virus): inactive | inhibition (Human betaherpesvirus 5 [1]): inactive | inhibition (Punta Toro virus): inactive | inhibition [2]: inactive | inhibition (Coxsackievirus B4 [3]): inactive | inhibition (Influenza A virus H3N2): inactive | solubility [4]: 0.6 µM (≈ 0.239 µg/mL) | inhibition (Human alphaherpesvirus 3): inactive | MCC [5]: 100 µM | inhibition (Human alphaherpesvirus 1 [6]): inactive | CC50 [7]: 74000 nM | inhibition (Influenza A virus): inactive | inhibition (Vaccinia virus): inactive | inhibition (Human alphaherpesvirus 1 [8]): inactive | inhibition [9]: inactive | IC50 (Plasmodium falciparum [10]): 2000 nM | solubility [11]: 0.75 µM (≈ 0.298 µg/mL) | inhibition [12]: inactive | Ratio CC50/IC50 [13]: 36 | inhibition (Feline coronavirus): inactive | inhibition (Human respirovirus 3): inactive | inhibition (Felid alphaherpesvirus 1): inactive | IC50 (Plasmodium falciparum [14]): 113 nM | inhibition (Coxsackievirus B4 [15]): inactive | inhibition (Human alphaherpesvirus 2): inactive | inhibition [16]: inactive | logD at 24 h [17]: 0.102 | inhibition (Human betaherpesvirus 5 [18]): inactive

Clc1ccc2c(NCCCOc3nccc(Cl)n3)ccnc2c1
inhibition (Sindbis virus): inactive | inhibition (Human betaherpesvirus 5 [1]): inactive | inhibition (Punta Toro virus): inactive | inhibition [2]: inactive | inhibition (Coxsackievirus B4 [3]): inactive | inhibition (Influenza A virus H3N2): inactive | solubility [4]: 0.2 µM (≈ 0.0698 µg/mL) | inhibition (Human alphaherpesvirus 3): inactive | MCC [5]: > 100 µM | inhibition (Human alphaherpesvirus 1 [6]): inactive | CC50 [7]: > 100000 nM | inhibition (Influenza A virus): inactive | inhibition (Vaccinia virus): inactive | inhibition (Human alphaherpesvirus 1 [8]): inactive | inhibition [9]: inactive | IC50 (Plasmodium falciparum [10]): 204 nM | solubility [11]: 2.19 µM (≈ 0.765 µg/mL) | inhibition [12]: inactive | Ratio CC50/IC50 [13]: >490 | inhibition (Feline coronavirus): inactive | inhibition (Human respirovirus 3): inactive | inhibition (Felid alphaherpesvirus 1): inactive | IC50 (Plasmodium falciparum [14]): 304 nM | inhibition (Coxsackievirus B4 [15]): inactive | inhibition (Human alphaherpesvirus 2): inactive | inhibition [16]: inactive | logD at 24 h [17]: 1.04 | inhibition (Human betaherpesvirus 5 [18]): inactive
